The values that follow come from ChEMBL document CHEMBL4425094, “Novel Benzo[a]quinolizidine Analogs Induce Cancer Cell Death through Paraptosis and Apoptosis” (J Med Chem, 2016).

The subject of one assay is PC-3. Put plainly: Cytotoxicity against human PC3 cells assessed as cell growth inhibition after 24 hrs by MTT assay. The conditions noted are these: PC-3, 24 h. The class given is functional, cell-based. In outline: (§1)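 Cells seeded 24 h in RPMI 1640 + 10% FBS. RWPE-1 was kept in K-SFM with bovine pituitary extract and EGF. Cells then exposed to compounds for 24 h at 37 °C, 5% CO2, with DMSO vehicle and docetaxel as positive control. MTT added for 4 h, absorbance read at 570 nm. Triplicate runs, IC50 reported as mean of three experiments.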

In a further assay the test system is HeLa. In words: Cytotoxicity against human HeLa cells assessed as cell growth inhibition after 24 hrs by MTT assay. In kind it is functional, cell-based. The method in brief:
as §1

The test system of a further assay is RWPE-1. Put plainly: Cytotoxicity against human RWPE1 cells assessed as cell growth inhibition after 24 hrs by MTT assay. The conditions noted are these: RWPE-1, 24 h. The class given is cell-based. In outline:
as §1

The next assay deals with DU-145. Put plainly: Cytotoxicity against human DU145 cells assessed as cell growth inhibition after 24 hrs by MTT assay. In kind it is functional, cell-based. The following applies: DU-145, 24 h. In outline: as §1
The subject of a further assay is K562. Put plainly: Cytotoxicity against human K562 cells assessed as cell growth inhibition after 24 hrs by MTT assay. In kind it is functional, cell-based. The following applies: K562, 24 h. The method in brief:
as §1

The next assay relates to MDA-MB-231. Put plainly: Cytotoxicity against human MDA-MB-231 cells assessed as cell growth inhibition after 24 hrs by MTT assay. The class given is functional, cell-based. The following applies: MDA-MB-231, 24 h. The method in brief: as §1
The subject of the next assay is MCF7. In words: Cytotoxicity against human MCF7 cells assessed as cell growth inhibition after 24 hrs by MTT assay. The conditions noted are these: MCF7, 24 h. In kind it is functional, cell-based. The method in brief:
as §1

Consider `C[C@@H]1C[C@H](O)C[C@H]2c3cc(OCc4cccc(F)c4)c(OCc4cccc(F)c4)cc3CCN12`, for which the half-maximal inhibitory concentration (IC50) in the assay with PC-3 stood at 1.36 µM; with HeLa, 1.31 µM; in the assay with RWPE-1, 4.45 µM; in the assay with DU-145, 3.05 µM; in the assay with K562, 1.08 µM; in the assay on MDA-MB-231 it was 1.23 µM. Besides, in the assay with MCF7, the IC50 worked out at 0.62 µM.

In the case of `O[C@H]1C[C@@H](c2ccccc2)N2CCc3cc4c(cc3[C@@H]2C1)OCO4`, the half-maximal inhibitory concentration (IC50) in the assay on PC-3, in the assay with HeLa, in the assay on RWPE-1, with DU-145, with K562 and in the assay on MDA-MB-231 was greater than 20 µM throughout. Besides, in the assay with MCF7, the IC50 is greater than 20 µM.

With `O[C@]1(c2ccccc2)C[C@@H](c2ccccc2)N2CCc3cc(OCc4ccccc4)c(OCc4ccccc4)cc3[C@@H]2C1`, the half-maximal inhibitory concentration (IC50) with PC-3, in the assay with HeLa, with RWPE-1, with DU-145, in the assay with K562 and with MDA-MB-231 was greater than 20 µM in each case. The half-inhibitory concentration (IC50) in the assay with MCF7 is greater than 20 µM.

As to `C/C=C/C(=O)CC1c2cc(OCc3cc(C)cc(C)c3)c(OCc3cc(C)cc(C)c3)cc2CCN1C(=O)OC(C)(C)C` (stereo not given), the concentration for half-maximal inhibition (IC50) in the assay on PC-3, in the assay with HeLa, in the assay on RWPE-1, with DU-145, in the assay with K562 and in the assay with MDA-MB-231 was greater than 20 µM throughout. The IC50 in the assay on MCF7 is greater than 20 µM.

As to `COc1cc([C@@H]2CC(=O)C[C@H]3c4cc(OCc5ccccc5)c(OCc5ccccc5)cc4CCN23)cc(OC)c1OC` (relative stereo), the half-maximal inhibitory concentration (IC50) in the assay on PC-3, in the assay with HeLa, in the assay with RWPE-1, in the assay on DU-145, in the assay on K562 and in the assay on MDA-MB-231 was greater than 20 µM in each case. Moreover, in the assay with MCF7, the half-inhibitory concentration (IC50) was greater than 20 µM.

On to `O[C@H]1C[C@@H](c2ccccc2)N2CCc3cc(OCc4ccccc4)c(OCc4ccccc4)cc3[C@@H]2C1`, for which the 50% inhibitory concentration (IC50) in the assay with PC-3, in the assay on HeLa, in the assay with RWPE-1, in the assay with DU-145, in the assay with K562 and with MDA-MB-231 was greater than 20 µM each time. The concentration for half-maximal inhibition (IC50) in the assay on MCF7 is greater than 20 µM.

`O[C@@]1(c2ccccc2)C[C@@H](c2ccccc2)N2CCc3cc(OCc4ccccc4)c(OCc4ccccc4)cc3[C@@H]2C1`: the half-inhibitory concentration (IC50) in the assay with PC-3, with HeLa, in the assay on RWPE-1, in the assay with DU-145, in the assay on K562 and in the assay on MDA-MB-231 was greater than 20 µM throughout. In addition, the half-maximal inhibitory concentration (IC50) in the assay on MCF7 is greater than 20 µM.

With `CC[C@@H]1C[C@H](O)C/C=C(/C)[C@H]2c3cc(OCc4ccccc4)c(OCc4ccccc4)cc3CCN12`, the IC50 in the assay with PC-3, with HeLa, in the assay with RWPE-1, with DU-145, in the assay on K562 and with MDA-MB-231 was greater than 20 µM throughout. Further, in the assay with MCF7, the half-inhibitory concentration (IC50) was greater than 20 µM.

Regarding `CC[C@@H]1C[C@@H](O)C/C=C(/C)[C@H]2c3cc(OCc4ccccc4)c(OCc4ccccc4)cc3CCN12`, the IC50 with PC-3, in the assay on HeLa, in the assay with RWPE-1, in the assay on DU-145, in the assay with K562 and in the assay on MDA-MB-231 was greater than 20 µM in each case. In addition, the concentration for half-maximal inhibition (IC50) in the assay on MCF7 is greater than 20 µM.

In the case of `CCC[C@@H]1C[C@H](O)C/C=C(/CC)[C@H]2c3cc(OCc4ccccc4)c(OCc4ccccc4)cc3CCN12`, the IC50 in the assay with PC-3, in the assay with HeLa, in the assay with RWPE-1, in the assay on DU-145, in the assay on K562 and in the assay on MDA-MB-231 was greater than 20 µM each time. The half-maximal inhibitory concentration (IC50) with MCF7 is greater than 20 µM.

Turning to `CCCCCCCCCCCCCCCCOc1cc2c(cc1OCCCCCCCCCCCCCCCC)[C@@H]1CC(=O)C[C@@H](C)N1CC2`, the half-inhibitory concentration (IC50) with PC-3, with HeLa, in the assay with RWPE-1, in the assay on DU-145, in the assay on K562 and in the assay on MDA-MB-231 was greater than 20 µM throughout. The half-inhibitory concentration (IC50) in the assay on MCF7 is greater than 20 µM.

Take `O[C@@H]1C[C@@H](c2ccc(-c3ccccc3)cc2)N2CCc3cc(OCc4ccccc4)c(OCc4ccccc4)cc3[C@@H]2C1`: the concentration for half-maximal inhibition (IC50) with PC-3 came out at 1.16 µM; in the assay with HeLa, 3.42 µM; in the assay with RWPE-1, 4.42 µM; with DU-145, 1.36 µM; in the assay on K562, 3.24 µM; in the assay with MDA-MB-231, 3.28 µM. For the same compound, the half-maximal inhibitory concentration (IC50) in the assay with MCF7 worked out at 0.28 µM.

In the case of `O[C@@H]1C[C@@H](c2ccccc2)N2CCc3cc4c(cc3[C@@H]2C1)OCO4`, the IC50 in the assay with PC-3, in the assay with HeLa, in the assay with RWPE-1, in the assay on DU-145, in the assay on K562 and in the assay with MDA-MB-231 was greater than 20 µM throughout. In addition, the IC50 in the assay with MCF7 was greater than 20 µM.

As to `CCOC1c2cc(OCc3cc(C)cc(C)c3)c(OCc3cc(C)cc(C)c3)cc2CCN1C(=O)OC(C)(C)C` (stereo not given), the IC50 in the assay with PC-3, in the assay with HeLa, with RWPE-1, in the assay with DU-145, in the assay on K562 and in the assay on MDA-MB-231 was greater than 20 µM throughout. The IC50 in the assay on MCF7 is greater than 20 µM.

For `O=C1C=CN2CCc3cc(OCc4ccccc4)c(OCc4ccccc4)cc3C2C1` (stereo not given), the IC50 in the assay on PC-3, in the assay on HeLa, in the assay with RWPE-1, in the assay on DU-145, in the assay with K562 and in the assay with MDA-MB-231 was greater than 20 µM each time. The IC50 in the assay on MCF7 is greater than 20 µM.

Consider `O[C@@H]1C[C@@H](c2ccccc2)N2CCc3ccccc3[C@@H]2C1`, for which the 50% inhibitory concentration (IC50) with PC-3, in the assay with HeLa, in the assay on RWPE-1, with DU-145, in the assay with K562 and in the assay on MDA-MB-231 was greater than 20 µM each time. In addition, the IC50 with MCF7 is greater than 20 µM.

Turning to `CCCCCC[C@@H]1C[C@@H](O)C[C@H]2c3cc(OCc4ccccc4)c(OCc4ccccc4)cc3CCN12`, the IC50 in the assay with PC-3, with HeLa, in the assay with RWPE-1, with DU-145, in the assay with K562 and in the assay on MDA-MB-231 was greater than 20 µM in each case. Besides, the half-maximal inhibitory concentration (IC50) in the assay with MCF7 was greater than 20 µM.

Turning to `C[C@@H]1CC(=O)C[C@H]2c3cc(OCc4cccc(F)c4)c(OCc4cccc(F)c4)cc3CCN12`, the concentration for half-maximal inhibition (IC50) is greater than 20 µM in the assay on PC-3; greater than 20 µM in the assay on HeLa; greater than 20 µM with RWPE-1; greater than 20 µM in the assay with DU-145; greater than 20 µM with K562; 1.3 µM in the assay with MDA-MB-231. Also, the 50% inhibitory concentration (IC50) with MCF7 is greater than 20 µM.

In the case of `CCCCCC[C@@H]1CC(=O)C[C@H]2c3cc(OCc4ccccc4)c(OCc4ccccc4)cc3CCN12` (relative stereo), the IC50 with PC-3, with HeLa, in the assay with RWPE-1, with DU-145, in the assay with K562 and in the assay with MDA-MB-231 was greater than 20 µM each time. Besides, the concentration for half-maximal inhibition (IC50) with MCF7 was greater than 20 µM.

With `O[C@@H]1CCN2CCc3cc(OCc4ccccc4)c(OCc4ccccc4)cc3[C@@H]2C1` (relative stereo), the IC50 with PC-3, in the assay on HeLa, in the assay on RWPE-1, with DU-145, in the assay with K562 and with MDA-MB-231 was greater than 20 µM in each case. For the same compound, in the assay on MCF7, the 50% inhibitory concentration (IC50) was greater than 20 µM.

Consider `Cc1cc(C)cc(COc2cc3c(cc2OCc2cc(C)cc(C)c2)[C@@H]2CC(=O)C[C@@H](C)N2CC3)c1` (relative stereo), for which the IC50 with PC-3, with HeLa, in the assay on RWPE-1, in the assay with DU-145, in the assay with K562 and in the assay on MDA-MB-231 was greater than 20 µM throughout. Moreover, in the assay on MCF7, the IC50 was greater than 20 µM.

For `COc1cc2c(cc1OC)[C@@H]1C[C@H](O)C[C@@H](c3ccccc3)N1CC2`, the IC50 in the assay on PC-3, in the assay on HeLa, in the assay on RWPE-1, with DU-145, with K562 and with MDA-MB-231 was greater than 20 µM each time. The half-inhibitory concentration (IC50) in the assay with MCF7 was greater than 20 µM.

Regarding `COc1ccc([C@@H]2C[C@@H](O)C[C@H]3c4cc(OCc5ccccc5)c(OCc5ccccc5)cc4CCN23)cc1OC`, the IC50 in the assay on PC-3 stood at 1.51 µM; with HeLa, 3.46 µM; with RWPE-1 it was 2.08 µM; in the assay on DU-145, 1.59 µM; with K562 it was 5.42 µM; in the assay on MDA-MB-231, 1.15 µM. Further, the IC50 in the assay on MCF7 is 2 µM.

On to `CC[C@@H]1CC(=O)C/C=C(/C)[C@H]2c3cc(OCc4ccccc4)c(OCc4ccccc4)cc3CCN12` (relative stereo), for which the 50% inhibitory concentration (IC50) in the assay with PC-3, with HeLa, with RWPE-1, in the assay with DU-145, with K562 and in the assay with MDA-MB-231 was greater than 20 µM throughout. The half-inhibitory concentration (IC50) in the assay with MCF7 is greater than 20 µM.

For the compound `COc1cc([C@@H]2C[C@@H](O)C[C@H]3c4cc(OCc5ccccc5)c(OCc5ccccc5)cc4CCN23)cc(OC)c1OC`, the concentration for half-maximal inhibition (IC50) in the assay on PC-3, in the assay on HeLa, in the assay on RWPE-1, in the assay with DU-145, in the assay on K562 and with MDA-MB-231 was greater than 20 µM in each case. The IC50 in the assay on MCF7 was greater than 20 µM.
